Measurements: ChEMBL document CHEMBL1132958, “Design of monocyclic (1-3) and dicyclic (1-3/4-10) gonadotropin releasing hormone (GnRH) antagonists” (J Med Chem, 2000)
Activity calls are given as the source filed them. The rule behind the calls is not given here.

Experiments:
[1] = biological target: T1, Gonadotropin-releasing hormone receptor (Rattus norvegicus, UniProt P30969); test: Competitive radioligand binding assay for rat Gonadotropin-releasing hormone receptor cells stably transfected in human HEK293
T1 sequence (P30969 whole entry): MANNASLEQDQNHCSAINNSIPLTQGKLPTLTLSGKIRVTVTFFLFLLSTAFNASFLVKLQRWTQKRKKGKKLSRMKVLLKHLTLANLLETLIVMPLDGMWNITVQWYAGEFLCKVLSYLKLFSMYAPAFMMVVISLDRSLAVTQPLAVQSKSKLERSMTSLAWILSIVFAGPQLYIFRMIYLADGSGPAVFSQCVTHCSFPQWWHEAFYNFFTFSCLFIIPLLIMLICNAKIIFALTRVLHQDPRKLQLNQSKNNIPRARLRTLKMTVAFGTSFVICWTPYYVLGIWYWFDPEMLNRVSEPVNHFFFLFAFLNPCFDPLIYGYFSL
Procedure, shortened: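 Membranes from HEK-293 cells stably expressing rat GnRH receptor (5% sucrose homogenate; nuclei removed at 3000g, membranes pelleted at 20000g, 4 °C), 7 µg protein in 10 mM Hepes pH 7.5, 150 mM NaCl, 0.1% BSA. Competitor at varying concentrations vs des-Gly10-[125I-Tyr5,DAla6,NMeLeu7,Pro9-NHEt]GnRH (~100 000 cpm), 90 min; PEI-coated GF/C filtration, PBS wash, γ counting. Ki by nonlinear least-squares fit; ≥3 independent experiments, mean ± SEM.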

[2] = tested on: Rattus norvegicus; test: Evaluated for number of rats ovulating in an in vivo anti-ovulatory assay at dose (500 microg); 8/8; format: functional, organism-based

Compound	Ki [1] [nM]	Activity [2]
CC(=O)N[C@@H]1CNC(=O)C[C@H](C(=O)N[C@@H](CO)C(=O)N[C@@H](Cc2ccc(O)cc2)C(=O)N[C@H](Cc2ccc3ccccc3c2)C(=O)N[C@@H](CC(C)C)C(=O)N[C@@H](CCCN=C(N)N)C(=O)N2CCC[C@H]2C(=O)N[C@H](C)C(N)=O)NC(=O)[C@@H](Cc2ccc(Cl)cc2)NC1=O	1.7	
CC(=O)N[C@@H]1CC(=O)N[C@@H](C)C(=O)NCCC[C@H](C(=O)N[C@@H](CO)C(=O)N[C@@H](Cc2ccc(O)cc2)C(=O)N[C@H](Cc2ccc3ccccc3c2)C(=O)N[C@@H](CC(C)C)C(=O)N[C@@H](CCCN=C(N)N)C(=O)N2CCC[C@H]2C(=O)N[C@H](C)C(N)=O)NC(=O)[C@@H](Cc2ccc(Cl)cc2)NC1=O	3.3	
CC(=O)N[C@@H]1CCC(=O)NCC(=O)NCCC[C@H](C(=O)N[C@@H](CO)C(=O)N[C@@H](Cc2ccc(O)cc2)C(=O)N[C@H](Cc2ccc3ccccc3c2)C(=O)N[C@@H](CC(C)C)C(=O)N[C@@H](CCCN=C(N)N)C(=O)N2CCC[C@H]2C(=O)N[C@H](C)C(N)=O)NC(=O)[C@@H](Cc2ccc(Cl)cc2)NC1=O	4.2	
CC(=O)N[C@@H]1CC(=O)N[C@H](C)C(=O)NCC[C@H](C(=O)N[C@@H](CO)C(=O)N[C@@H](Cc2ccc(O)cc2)C(=O)N[C@H](Cc2ccc3ccccc3c2)C(=O)N[C@@H](CC(C)C)C(=O)N[C@@H](CCCN=C(N)N)C(=O)N2CCC[C@H]2C(=O)N[C@H](C)C(N)=O)NC(=O)[C@@H](Cc2ccc(Cl)cc2)NC1=O	0.57	
CC(=O)N[C@@H]1CC(=O)NCCC[C@H](C(=O)N[C@@H](CO)C(=O)N[C@@H](Cc2ccc(O)cc2)C(=O)N[C@H](Cc2ccc3ccccc3c2)C(=O)N[C@@H](CC(C)C)C(=O)N[C@@H](CCCN=C(N)N)C(=O)N2CCC[C@H]2C(=O)N[C@H](C)C(N)=O)NC(=O)[C@@H](Cc2ccc(Cl)cc2)NC1=O	1.6	
CC(=O)N[C@@H]1CC(=O)NCCCC[C@H](C(=O)N[C@@H](CO)C(=O)N[C@@H](Cc2ccc(O)cc2)C(=O)N[C@H](Cc2ccc3ccccc3c2)C(=O)N[C@@H](CC(C)C)C(=O)N[C@@H](CCCN=C(N)N)C(=O)N2CCC[C@H]2C(=O)N[C@H](C)C(N)=O)NC(=O)[C@@H](Cc2ccc(Cl)cc2)NC1=O	0.82	
CC(=O)N[C@@H]1CC(=O)N[C@H](C)C(=O)NCCC[C@H](C(=O)N[C@@H](CO)C(=O)N[C@@H](Cc2ccc(O)cc2)C(=O)N[C@H](Cc2ccc3ccccc3c2)C(=O)N[C@@H](CC(C)C)C(=O)N[C@@H](CCCN=C(N)N)C(=O)N2CCC[C@H]2C(=O)N[C@H](C)C(N)=O)NC(=O)[C@@H](Cc2ccc(Cl)cc2)NC1=O	2.4	
CC(=O)N[C@H]1CCC(=O)N[C@@H](C(=O)N[C@@H](CO)C(=O)N[C@@H](Cc2ccc(O)cc2)C(=O)N[C@H](CCCN=C(N)N)C(=O)N[C@H](CC(C)C)C(=O)N[C@@H](CCCN=C(N)N)C(=O)N2CCC[C@H]2C(=O)N[C@H](C)C(N)=O)CCCCNC(=O)[C@@H](Cc2ccc(Cl)cc2)NC1=O		inactive
CC(=O)N[C@@H]1CC(=O)NCCC(=O)NC[C@H](C(=O)N[C@@H](CO)C(=O)N[C@@H](Cc2ccc(O)cc2)C(=O)N[C@H](Cc2ccc3ccccc3c2)C(=O)N[C@@H](CC(C)C)C(=O)N[C@@H](CCCN=C(N)N)C(=O)N2CCC[C@H]2C(=O)N[C@H](C)C(N)=O)NC(=O)[C@@H](Cc2ccc(Cl)cc2)NC1=O	0.35	
CC(=O)N[C@@H]1CCC(=O)NCCCC[C@H](C(=O)N[C@@H](CO)C(=O)N[C@@H](Cc2ccc(O)cc2)C(=O)N[C@H](Cc2ccc3ccccc3c2)C(=O)N[C@@H](CC(C)C)C(=O)N[C@@H](CCCN=C(N)N)C(=O)N2CCC[C@H]2C(=O)N[C@H](C)C(N)=O)NC(=O)[C@@H](Cc2ccc(Cl)cc2)NC1=O	0.47	
CC(=O)N[C@@H]1CC(=O)N[C@@H](C)C(=O)NCC[C@H](C(=O)N[C@@H](CO)C(=O)N[C@@H](Cc2ccc(O)cc2)C(=O)N[C@H](Cc2ccc3ccccc3c2)C(=O)N[C@@H](CC(C)C)C(=O)N[C@@H](CCCN=C(N)N)C(=O)N2CCC[C@H]2C(=O)N[C@H](C)C(N)=O)NC(=O)[C@@H](Cc2ccc(Cl)cc2)NC1=O	1.8	
CC(=O)N[C@@H]1CCC(=O)NCC(=O)NCCCC[C@H](C(=O)N[C@@H](CO)C(=O)N[C@@H](Cc2ccc(O)cc2)C(=O)N[C@H](Cc2ccc3ccccc3c2)C(=O)N[C@@H](CC(C)C)C(=O)N[C@@H](CCCN=C(N)N)C(=O)N2CCC[C@H]2C(=O)N[C@H](C)C(N)=O)NC(=O)[C@@H](Cc2ccc(Cl)cc2)NC1=O	1.5	
CC(=O)N[C@@H]1CC(=O)N[C@@H](C)C(=O)NCCC[C@H](C(=O)N[C@@H](CO)C(=O)N[C@@H](Cc2ccc(O)cc2)C(=O)N[C@H](CCCN=C(N)N)C(=O)N[C@@H](CC(C)C)C(=O)N[C@@H](CCCN=C(N)N)C(=O)N2CCC[C@H]2C(=O)N[C@H](C)C(N)=O)NC(=O)[C@@H](Cc2ccc(Cl)cc2)NC1=O	350	
CC(=O)N[C@@H]1CCC(=O)NCCC(=O)NCCCC[C@H](C(=O)N[C@@H](CO)C(=O)N[C@@H](Cc2ccc(O)cc2)C(=O)N[C@H](Cc2ccc3ccccc3c2)C(=O)N[C@@H](CC(C)C)C(=O)N[C@@H](CCCN=C(N)N)C(=O)N2CCC[C@H]2C(=O)N[C@H](C)C(N)=O)NC(=O)[C@@H](Cc2ccc(Cl)cc2)NC1=O	2.2	
CC(=O)N[C@@H]1CC(=O)NCC(=O)NCC[C@H](C(=O)N[C@@H](CO)C(=O)N[C@@H](Cc2ccc(O)cc2)C(=O)N[C@H](Cc2ccc3ccccc3c2)C(=O)N[C@@H](CC(C)C)C(=O)N[C@@H](CCCN=C(N)N)C(=O)N2CCC[C@H]2C(=O)N[C@H](C)C(N)=O)NC(=O)[C@@H](Cc2ccc(Cl)cc2)NC1=O	0.7	
CC(=O)N[C@@H]1CCC(=O)NCC[C@H](C(=O)N[C@@H](CO)C(=O)N[C@@H](Cc2ccc(O)cc2)C(=O)N[C@H](Cc2ccc3ccccc3c2)C(=O)N[C@@H](CC(C)C)C(=O)N[C@@H](CCCN=C(N)N)C(=O)N2CCC[C@H]2C(=O)N[C@H](C)C(N)=O)NC(=O)[C@@H](Cc2ccc(Cl)cc2)NC1=O	0.31	
CC(=O)N[C@@H]1CCC(=O)NCCC[C@H](C(=O)N[C@@H](CO)C(=O)N[C@@H](Cc2ccc(O)cc2)C(=O)N[C@H](Cc2ccc3ccccc3c2)C(=O)N[C@@H](CC(C)C)C(=O)N[C@@H](CCCN=C(N)N)C(=O)N2CCC[C@H]2C(=O)N[C@H](C)C(N)=O)NC(=O)[C@@H](Cc2ccc(Cl)cc2)NC1=O	5.2	
CC(=O)N[C@@H]1CC(=O)NCCC(=O)NCC[C@H](C(=O)N[C@@H](CO)C(=O)N[C@@H](Cc2ccc(O)cc2)C(=O)N[C@H](Cc2ccc3ccccc3c2)C(=O)N[C@@H](CC(C)C)C(=O)N[C@@H](CCCN=C(N)N)C(=O)N2CCC[C@H]2C(=O)N[C@H](C)C(N)=O)NC(=O)[C@@H](Cc2ccc(Cl)cc2)NC1=O	0.32	
CC(=O)N[C@@H]1CC(=O)NCCCC[C@H](C(=O)N[C@H]2CC(=O)NC[C@@H](C(N)=O)NC(=O)[C@@H]3CCCN3C(=O)[C@H](CCCN=C(N)N)NC(=O)[C@H](CC(C)C)NC(=O)[C@@H](Cc3ccc4ccccc4c3)NC(=O)[C@H](Cc3ccc(O)cc3)NC2=O)NC(=O)[C@@H](Cc2ccc(Cl)cc2)NC1=O	1.2	
CC(=O)N[C@@H]1CC(=O)NCCC(=O)NCCC[C@H](C(=O)N[C@@H](CO)C(=O)N[C@@H](Cc2ccc(O)cc2)C(=O)N[C@H](Cc2ccc3ccccc3c2)C(=O)N[C@@H](CC(C)C)C(=O)N[C@@H](CCCN=C(N)N)C(=O)N2CCC[C@H]2C(=O)N[C@H](C)C(N)=O)NC(=O)[C@@H](Cc2ccc(Cl)cc2)NC1=O	0.17	
CC(=O)N[C@@H]1CCC(=O)NCC(=O)NCC[C@H](C(=O)N[C@@H](CO)C(=O)N[C@@H](Cc2ccc(O)cc2)C(=O)N[C@H](Cc2ccc3ccccc3c2)C(=O)N[C@@H](CC(C)C)C(=O)N[C@@H](CCCN=C(N)N)C(=O)N2CCC[C@H]2C(=O)N[C@H](C)C(N)=O)NC(=O)[C@@H](Cc2ccc(Cl)cc2)NC1=O	20.3	
CC(=O)N[C@@H]1CC(=O)NCC(=O)NCCCC[C@H](C(=O)N[C@@H](CO)C(=O)N[C@@H](Cc2ccc(O)cc2)C(=O)N[C@H](Cc2ccc3ccccc3c2)C(=O)N[C@@H](CC(C)C)C(=O)N[C@@H](CCCN=C(N)N)C(=O)N2CCC[C@H]2C(=O)N[C@H](C)C(N)=O)NC(=O)[C@@H](Cc2ccc(Cl)cc2)NC1=O	0.14	
CC(=O)N[C@H]1CC(=O)NC[C@@H](C(=O)N[C@@H](CO)C(=O)N[C@@H](Cc2ccc(O)cc2)C(=O)N[C@H](Cc2ccc3ccccc3c2)C(=O)N[C@@H](CC(C)C)C(=O)N[C@@H](CCCN=C(N)N)C(=O)N2CCC[C@H]2C(=O)N[C@H](C)C(N)=O)NC(=O)[C@@H](Cc2ccc(Cl)cc2)NC1=O	31	
CC(=O)N[C@@H]1CC(=O)NCCCC(=O)NC[C@H](C(=O)N[C@@H](CO)C(=O)N[C@@H](Cc2ccc(O)cc2)C(=O)N[C@H](Cc2ccc3ccccc3c2)C(=O)N[C@@H](CC(C)C)C(=O)N[C@@H](CCCN=C(N)N)C(=O)N2CCC[C@H]2C(=O)N[C@H](C)C(N)=O)NC(=O)[C@@H](Cc2ccc(Cl)cc2)NC1=O	0.18	
CC(=O)N[C@@H]1CCC(=O)NCCCC[C@H](C(=O)N[C@H]2CC(=O)NC[C@@H](C(N)=O)NC(=O)[C@@H]3CCCN3C(=O)[C@@H]3CCCCNC(=O)CC[C@H](NC2=O)C(=O)N[C@H](Cc2ccc4ccccc4c2)C(=O)N[C@@H](CC(C)C)C(=O)N3)NC(=O)[C@@H](Cc2ccc(Cl)cc2)NC1=O	4.6	
CC(=O)N[C@@H]1CC(=O)NCC(=O)NCCC[C@H](C(=O)N[C@@H](CO)C(=O)N[C@@H](Cc2ccc(O)cc2)C(=O)N[C@H](Cc2ccc3ccccc3c2)C(=O)N[C@@H](CC(C)C)C(=O)N[C@@H](CCCN=C(N)N)C(=O)N2CCC[C@H]2C(=O)N[C@H](C)C(N)=O)NC(=O)[C@@H](Cc2ccc(Cl)cc2)NC1=O	0.34	
